# Compound activity deposited in PubChem BioAssay by several laboratories.
# Beta apoptosis: inhibitors of cytokine-induced beta cell apoptosis, primary screen, luminescence; actives 0.8% (n = 300,000); AID 435005, 2010; protection from apoptosis, % (test concentration not listed); INS-1E cytokine-induced death, ATP luminescence, 48 h; percent of positive-control rescue, neutral wells zero;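 active = Every replicate reaches about 75%, or at least half do and their mean reaches it too, limit read from the data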;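 also: 0% = cytokine-treated negative control wells and 100% = positive control rescue; higher means more ATP so stronger rescue from cytokine killing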
# T cruzi repl: inhibitors of intracellular T. cruzi growth, primary screen, luminescence, NIH3T3 host cells; T. cruzi beta-gal in NIH3T3, 90 h; inhibition, % (test concentration not listed); actives 1.4% (n = 300,000); AID 1885, 2009;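 active = mean inhibition across valid replicates above about 55%, limit read from the data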;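 also: signal also drops with host cell toxicity which is not excluded here; 0% = plate median of DMSO wells and 100% = zero luminescence signal; higher percent means less beta-gal luminescence so fewer parasites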
#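 System: mouse NIH/3T3 fibroblasts infected with β-gal-expressing T. cruzi Tulahuen C4 / Input: NIH/3T3 cells, 5,000 per well / Buffer or medium: Low-serum DMEM with 2% FBS / Probe or stimulus: 5000 reporter trypomastigotes per well / Schedule: ≥90 h infection period, 3 h prior cell attachment / Measured by: GalScreen luminescence, 60 min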
# Mot1-301 SUMO: yeast Mot1-301 growth rescue at high temperature, primary screen, SUMOylation pathway inhibitor project, S. cerevisiae, ATP luminescence, 38.5C. S. cerevisiae Mot1-301 growth rescue; percent above DMSO median, 100 means doubled. growth rescue, % at 18.8 µM. actives 1% (n = 320,000). AID 2716, 2010;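 active = every valid replicate shows activation above 250% relative to neutral control wells; inactive = the rest, any valid replicate at or below 250%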;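 also: OY570 slx delta 5 strain wells were the positive control but not used for scaling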
# CSC inhib: cancer stem cell viability inhibitors, primary screen, luminescence. cancer stem cell-like cells viability. inhibition, % at 7.5 µM. actives 1.1% (n = 300,000). AID 2717, 2010; in the data active = inhibition above about 75%; tested in HMLE shEcad cells
# WT yeast gro inh: growth inhibition of WT strain, primary screen, mitochondrial fusion inhibitor project, WT and mutant strains, chemical genetic; inhibition, % at 10 µM; actives 2.1% (n = 190,000); mitochondrial fusion phenotypic screen; in the data active = inhibition above about 58%; tested in S. cerevisiae
# Efflux pump inh: inhibitors of Candida efflux pumps in yeast, primary screen, S. cerevisiae, Nile Red, multiplex; S. cerevisiae Candida pump triplex; inhibition, % at 10 µM; actives 0.44% (n = 330,000);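 active = plate passing quality check with inhibition over a set limit, or well fluorescence over plate mean plus 4 SD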;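 also: Nile Red retained in pooled yeast measured as flow cytometry median fluorescence; 0% = buffer negative control and 100% = Enniatin B positive control; higher means more Nile Red kept so more efflux inhibition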
# Numbers without * were called inactive; ? = inconclusive; nt = no result given. Rows were chosen to be rich in hits. Some 4.8% of all compounds tested hit in one or more screens of this group.
SMILES,Beta apoptosis,T cruzi repl,Mot1-301 SUMO,CSC inhib,WT yeast gro inh,Efflux pump inh
COC(=O)C1CCN(C(=O)c2cc(-c3ccc(Cl)s3)nc3ccccc23)CC1,101*,nt,19,nt,nt,0
C=C(C)CNC(=S)Nc1cccc2cnccc12,-4,4,5,nt,-7,0
Cc1c(NC(=O)CSc2nnnn2Cc2ccccc2)c(=O)n(-c2ccccc2)n1C,-1,5,11,0,9,0
CN1CCC(N(C)C(=O)c2ccccc2Nc2ccc(SC(F)F)cc2)CC1,0,59*,0,-17,-5,0
COc1cccc(NC(=O)CN2C(=O)CSc3ccc(S(=O)(=O)N4CCCCC4)cc32)c1,-5,1,9,3,nt,0
O=C1NC(=O)C(c2ccccc2)(c2ccc(O)cc2)N1 (configuration not stated),-4,nt,17,-14,nt,0
CC(=O)N1CCc2cc(S(=O)(=O)N3CCc4ccccc43)ccc21,nt,18,-17,1,nt,0
CCOC(=O)c1cnc(Nc2nc3ccccc3o2)nc1CSc1ncccn1,17,7,57,0,nt,0
CCS(=O)(=O)c1ccc2oc(SCC(=O)NC3CCCC(C)C3C)nc2c1 (configuration not stated),3,9,-3,5,-26,0
CCCC1CCC(c2ccc(C(=O)NN)cc2)CC1 (configuration not stated),?,-17,38,39,84*,0
Cc1ccc(N(C(C)C(=O)Nc2ccc(S(=O)(=O)N3CCOCC3)cc2)S(C)(=O)=O)cc1 (configuration not stated),-1,-10,-19,1,15,0
Cc1ccc(NC(=O)c2ccc3ccccc3n2)nc1,7,2,17,-5,7,0
Cc1cc(/C=N/n2cnnc2)c(C)n1-c1ccc(OCc2ccccc2F)cc1,122*,38,10,40,50,0
COc1ccc(-n2nc(C#N)c(Cl)cc2=O)cc1,nt,nt,nt,nt,67*,nt
CCC1=NN(C(=O)c2ccc(Cl)cc2)C(O)(c2ccccc2)C1 (configuration not stated),7,10,-13,63,nt,0
CCc1cccc2c1Sc1ccccc1CC2N1CCNCC1 (configuration not stated),nt,64*,-4,79*,nt,0
COc1cccc2sc(N(CCCN(C)C)C(=O)c3sc4ccccc4c3Cl)nc12,-2,27,-15,-6,45,0
FC(F)(F)c1cccc(NC(=S)N(CCCN2CCCC2)Cc2cccn2Cc2ccc(Cl)cc2)c1,27,71*,-4,130*,95,0
c1ccc(OCCCCn2cnc3ccccc32)cc1,3,5,-8,-8,-3,0
CCOc1ccc(-n2c(SCC(=O)Nc3cc(C)on3)nnc2-c2c[nH]c3ccccc23)cc1,0,15,11,-14,63*,0
CCOC(=O)N/N=C(/C)c1ccc([N+](=O)[O-])o1,-5,57*,154,-8,-16,0
Cc1ccc(CNc2cnn(C34CC5CC(CC(C5)C3)C4)c(=O)c2Cl)cc1,5,37,178,78*,-1,0
Cc1ccc(-c2cc(C(=O)N/N=C/c3ccc(F)cc3)n[nH]2)o1,4,0,-2,21,nt,0
N#Cc1cc(C#N)c(N2CCN(c3ccccn3)CC2)nc1N,10,-16,-16,3,-15,-6
CCOC(=O)C1(CCOc2ccccc2)CCN(Cc2ccc3nonc3c2)CC1,9,67*,7,33,62*,0
SMILES,Beta apoptosis,T cruzi repl,Mot1-301 SUMO,CSC inhib,WT yeast gro inh,Efflux pump inh
CC(=O)c1c(C)oc2c1C(=O)c1ccccc1C2=O,96*,3,-66,83*,4,0
CCCCCOc1ccc(Cn2ccnc2)cc1[N+](=O)[O-],-4,62*,11,40,44,0
[O-]/[N+](=C\c1ccco1)c1ccc(Cl)cc1,1,-9,35,-8,nt,0
CSc1ccccc1C(=O)C1CCCN(Cc2cnn(-c3ccccc3)c2)C1 (configuration not stated),0,74*,20,16,22,0
CC(C)(C)NC(=O)CSc1nc2ccc(Nc3nc(N4CCOCC4)nc(N4CCOCC4)n3)cc2s1,8,58*,2,9,49,0
Cc1ccc(OCCCN(C)C)c(Br)c1,-6,26,0,-3,0,0
O=C1c2cccc(OCC(=O)N3CCCc4ccccc43)c2CCN1Cc1ccc(F)cc1,9,7,-7,16,65*,0
CN(Cc1ccccc1)C(=O)C1CCCN(Cc2cccc(Cl)c2)C1 (configuration not stated),5,60*,8,4,-1,0
Cc1sc2nc(CN(C(=O)c3cccs3)C3CCCC3)[nH]c(=O)c2c1C,2,-5,-2,14,7,0
CC(=O)c1sc(NC(=O)c2oc3ccc(F)cc3c2C)nc1C,5,nt,-1,-5,nt,0
Cc1cc(C(=O)NNc2ccc(F)cc2F)no1,-9,nt,538*,75*,nt,0
Cc1ccccc1N1C(=O)C2CCCN2C1=S (configuration not stated),-1,nt,6,-13,nt,0
COCC(C)NS(=O)(=O)c1ccc(NC(=O)c2ccccn2)cc1 (configuration not stated),2,-10,0,-10,nt,0
Cn1cccc1Cc1nnc(SCC(=O)NCCc2ccccc2)n1C,-1,-16,-5,0,-6,0
COc1cc(OC)nc(Oc2ccc(N)c(C)c2)n1,-4,-20,10,3,nt,0
O=[N+]([O-])c1ccc2c(OCc3nnc(-c4ccccc4Br)o3)ncnc2c1,2,71*,0,26,nt,0
O=C(c1ccco1)N1CCN(CC(O)COc2ccc(Br)cc2)CC1 (configuration not stated),-1,-8,269,-4,nt,0
CCCCCCCC(=O)NNC(=O)Cc1ccccc1,-5,-21,9,-11,-2,0
Nc1ccc(N=Nc2ccccc2)c(N)n1,nt,44,27,nt,8,0
Cc1ccccc1NS(=O)(=O)c1ccc2c3c(cccc13)C(=O)N2C,nt,17,351*,-10,nt,0
COc1ccc(Nc2c3c(nc4ccc(C)cc24)CCC3)cc1,38,30,-30,5,nt,0
CC(Sc1nc(N)cc(=O)[nH]1)C(=O)Nc1nc2c(s1)CCCC2 (configuration not stated),-6,3,-4,nt,nt,0
